The values that follow come from ChEMBL document CHEMBL1143958, “Synthesis of insecticidal fluorinated anthranilic diamides” (Bioorg Med Chem, 2008).

The test system of data set [1] is Aphis gossypii. Briefly: Insecticidal activity against Aphis gossypii glover in cotton/melon plant. It is filed as functional, organism-based. An outline of the steps: (§1)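 Combined contact/systemic (CON/SYS) plant assay. Test compound applied to give good foliar and soil coverage, so both contact and soil systemic exposure occur. Aphis gossypii on cotton plants; Myzus persicae on radish plants 12–15 days old, treated the same way. Run in triplicate, rates 3–5× apart where possible. Units dried 1 h, capped, held 6 days at 19–21 °C and 50–70% RH.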

In data set [2] the test system is Aphis gossypii. Briefly: Insecticidal activity against Aphis gossypii glover in cotton/melon plant by combined contact/systemic plant assay. Details: unit not given here.
A short description of data set [3]: Lipophilicity, log P of the compound. The format is physicochemical. The following applies: octanol/water. An outline of the steps:
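Measured by reversed-phase HPLC on a C18 column at 40 °C, 1.0 mL/min. Gradient over 5 min from 99% 5 mM ammonium acetate pH 7 to 99% 5 mM ammonium acetate in acetonitrile. logP read from a calibration curve of retention times for compounds with known shake-flask octanol–water values.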

Data set [4] deals with Myzus persicae. Description: Insecticidal activity against Myzus persicae Sulzer in raddish plant. The format is functional, organism-based. In outline:
as §1

Data set [5] relates to Aphis gossypii. Description: Insecticidal activity against Aphis gossypii glover in cotton/melon plant by combined contact/systemic plant assay.
For data set [6], the system named is Myzus persicae. Description: Insecticidal activity against Myzus persicae Sulzer in raddish plant by combined contact/systemic plant assay. Details: unit not given here.
For data set [7], the system named is Myzus persicae. The description is as above. Details: unit not given here. The source holds these as a separate data set.
For data set [8], the system named is Myzus persicae. Briefly: Insecticidal activity against Myzus persicae Sulzer in raddish plant assessed as mortality at 250 ppm by systemic plant assay. The format is functional. In outline:
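Systemic-only (SYS) plant assay on Myzus persicae. Formulated compound applied directly to the soil, avoiding any direct contact with the aphids. Percent mortality recorded at 250 ppm.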

The test system of data set [9] is Myzus persicae. Briefly: Insecticidal activity against Myzus persicae Sulzer in raddish plant assessed as mortality at 250 ppm. The format is functional. An outline of the steps: as §1
The test system of data set [10] is Aphis gossypii. Briefly: Insecticidal activity against Aphis gossypii glover in cotton plant assessed as mortality at 250 ppm. The format is functional. In outline:
as §1

Data set [11] relates to Myzus persicae. Briefly: Insecticidal activity against Myzus persicae Sulzer in raddish plant assessed as mortality at 50 ppm. It is filed as functional. An outline of the steps: as §1
The subject of data set [12] is Aphis gossypii. Briefly: Insecticidal activity against Aphis gossypii glover in cotton/melon plant assessed as mortality at 2 ppm. The format is functional. An outline of the steps: as §1
Data set [13] relates to Aphis gossypii. Description: Insecticidal activity against Aphis gossypii glover in cotton/melon plant assessed as mortality at 50 ppm. The format is functional. In outline:
as §1

Data set [14] has as its system Aphis gossypii. Briefly: Insecticidal activity against Aphis gossypii glover in cotton/melon plant assessed as mortality at 100 ppm. The format is functional. In outline:
as §1

Data set [15] deals with Myzus persicae. Briefly: Insecticidal activity against Myzus persicae Sulzer in raddish plant assessed as mortality at 100 ppm. The format is functional. In outline: as §1

Broadly, the logP is a log measure of how a compound divides between an organic and an aqueous phase. For the compound `CNC(=O)c1cc(Cl)cc(F)c1NC(=O)c1cc(Br)nn1-c1ncccc1Cl`, the EC50 is listed as 5.5 ppm in data set [1] and more than 300 ppm in data set [4]. The EC50 upper 95% confidence limit in [2] stood at 9.5. In addition, the logP in [3] was 2.9. In addition, the EC50 lower 95% confidence limit in [5] amounted to 3 ppm.

For `CNC(=O)c1cc(F)cc(Cl)c1NC(=O)c1cc(C(F)(F)F)nn1-c1ncccc1Cl`, the EC50 in data set [1] turned out to be 5.5 ppm; in data set [4], 9.2 ppm. Also, the EC50 upper 95% confidence limit in data set [6] turned out to be 12.9; in data set [2], 8.1. Further, the results for the EC50 lower 95% confidence limit in data set [7] and in [5] were 7.2 and 4 ppm, respectively. Besides, the Activity in data set [8] came to 100%.

With `CNC(=O)c1cc(F)cc(Cl)c1NC(=O)c1cc(Br)nn1-c1ncccc1Cl`, the EC50 was 2.5 ppm in [1] and 7.8 ppm in data set [4]. For the same compound, the EC50 upper 95% confidence limit in [6] turned out to be 23.2; in [2], 4.7. The compound also came in with a logP in data set [3] of 2.6. The EC50 lower 95% confidence limit in data set [7] was found to be 4; in data set [5], 1.1 ppm. Also, the Activity in data set [8] is reported as 2%.

Turning to `CNC(=O)c1cc(F)cc(C)c1NC(=O)c1cc(C(F)(F)F)nn1-c1ncccc1Cl`, the EC50 in [1] turned out to be 63.4 ppm; in data set [4], 30.8 ppm. In addition, the EC50 upper 95% confidence limit in data set [6] turned out to be 84.3; in data set [2], 201. The EC50 lower 95% confidence limit was found to be 6.7 in data set [7] and 26 ppm in data set [5]. Further, in [8], the Activity is 8%.

For `CNC(=O)c1cc(Cl)cc(C)c1NC(=O)c1cc(F)nn1-c1ncccc1Cl`, the results for the EC50 in data set [1] and in data set [4] were more than 100 ppm and more than 300 ppm, respectively.

`CNC(=O)c1cc(Cl)cc(Cl)c1NC(=O)c1cc(Br)nn1-c1ncccc1Cl`: the figures for the EC50 in data set [1] and in data set [4] were 1.6 ppm and 2.1 ppm, respectively. The EC50 upper 95% confidence limit turned out to be 3.2 in data set [6] and 2.4 in data set [2]. This compound also gave a logP in data set [3] of 3. Moreover, the values for the EC50 lower 95% confidence limit in data set [7] and in [5] were 1.4 and 0.9 ppm, respectively. In addition, the Activity in [8] worked out at 22%.

Turning to `CNC(=O)c1cc(F)cc(C)c1NC(=O)c1cc(Br)nn1-c1ncccc1Cl`, the figures for the EC50 in data set [1] and in data set [4] were 11.3 ppm and more than 300 ppm, respectively. Besides, in data set [2], the EC50 upper 95% confidence limit was found to be 18.5. Further, in data set [5], the EC50 lower 95% confidence limit stood at 7.2 ppm. The Activity in data set [8] is less than 80%.

Consider `CNC(=O)c1cc(Cl)cc(Cl)c1NC(=O)c1cc(C(F)(F)F)nn1-c1ncccc1F`, for which the EC50 was determined as 9.1 ppm in [1] and 3.4 ppm in data set [4]. The EC50 upper 95% confidence limit in data set [6] worked out at 7; in data set [2] it was 16.3. The EC50 lower 95% confidence limit worked out at 1.5 in [7] and 5.8 ppm in [5]. Further, the Activity in [8] is given as 58%.

As to `O=[N+]([O-])/N=C1\NCCN1Cc1ccc(Cl)nc1` [IMIDACLOPRID], the EC50 is given as 0.4 ppm in [1] and 0.3 ppm in [4].

`CNC(=O)c1cc(F)cc(F)c1NC(=O)c1cc(F)nn1-c1ncccc1Cl`: the results for the Activity in data set [9], in data set [10] and in data set [11] were 100%, 70% and 80%, respectively. The EC50 in data set [1] and in data set [4] was less than 250 ppm in each case.

For the compound `CNC(=O)c1cc(Cl)cc(C)c1NC(=O)c1cc(Br)nn1-c1ncccc1F`, the EC50 in data set [1] is 3.7 ppm; in data set [4], 11.3 ppm. Moreover, the figures for the EC50 upper 95% confidence limit in data set [6] and in [2] were 15.2 and 6.4, respectively. Further, the EC50 lower 95% confidence limit was 8.7 in data set [7] and 2 ppm in data set [5]. Further, the Activity in data set [8] is 29%.

`CNC(=O)c1cc(Cl)cc(Cl)c1NC(=O)c1cc(C(F)(F)F)nn1-c1ncccc1Cl`: the EC50 in data set [1] is on record as 2.1 ppm; in data set [4] it was 3.4 ppm. Besides, the EC50 upper 95% confidence limit is 4.6 in data set [6] and 3.5 in data set [2]. Besides, the EC50 lower 95% confidence limit worked out at 2.7 in [7] and 1.4 ppm in data set [5]. Besides, the Activity in data set [8] is 74%.

Turning to `CNC(=O)c1cc(Cl)cc(C)c1NC(=O)c1cc(Br)nn1-c1ncccc1Cl` [CHLORANTRANILIPROLE], the EC50 in data set [1] is reported as 3.1 ppm; in [4], 12.4 ppm. For the same compound, the logP in [3] was determined as 3. Moreover, the Activity in data set [8] was determined as 12%.

On to `CNC(=O)c1cc(Cl)cc(Cl)c1NC(=O)c1cc(F)nn1-c1ncccc1Cl`, for which the EC50 stood at 6.2 ppm in [1] and 20.6 ppm in data set [4]. Besides, the values for the EC50 upper 95% confidence limit in data set [6] and in data set [2] were 26.8 and 8.9, respectively. Moreover, the logP in data set [3] amounted to 2.6. The values for the EC50 lower 95% confidence limit in [7] and in data set [5] were 15.9 and 4.4 ppm, respectively. For the same compound, the Activity in data set [8] was 2%.

In the case of `CNC(=O)c1cc(Cl)cc(Cl)c1NC(=O)c1cc(Br)nn1-c1ncccc1F`, the EC50 is less than 2 ppm in [1] and 1.8 ppm in data set [4]. Further, the Activity turned out to be 89% in [12] and 29% in [8]. In [3], the logP came to 2.7.

Take `CNC(=O)c1cc(F)cc(F)c1NC(=O)c1cc(Br)nn1-c1ncccc1Cl`: the EC50 in data set [1] is recorded as less than 50 ppm; in data set [4], less than 250 ppm. Also, the Activity in data set [13] was 85%; in [8] it was 14%.

`CNC(=O)c1cc(F)cc(Cl)c1NC(=O)c1cc(F)nn1-c1ncccc1Cl`: the EC50 in data set [1] and in data set [4] was less than 100 ppm each time. Also, the Activity in [14] amounted to 89%; in [15], 65%.
